Drawing on ChEMBL document CHEMBL3739314, “Discovery of Nanomolar Dengue and West Nile Virus Protease Inhibitors Containing a 4-Benzyloxyphenylglycine Residue” (J Med Chem, 2015), this text covers inhibition and IC50 for 33 compounds.

The target of assay [1] is Prothrombin (Homo sapiens) (UniProt P00734). In words: Inhibition of thrombin (unknown origin) using Boc-Val-Pro-Arg-AMC as substrate at 25 uM preincubated with protein for 15 mins followed by substrate addition measured for 10 mins by continuous fluorimetric assay relative to control.
Assay [2] in a line: Inhibition of Dengue virus serotype-2 NS2B-NS3 protease using 2-Abz-Nle-Lys-Arg-Arg-Ser-(3-NO2)-Tyr-NH2 as substrate preincubated with protein for 15 mins followed by substrate addition measured for 15 mins by FRET assay. More on the design: species or system dengue virus type 2. The method in brief: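 DENV-2 NS2B-NS3 linked construct at 30 nM (15 nM in some cases), same pH 9 Tris buffer, 15 min preincubation and FRET read-out. Eight inhibitor concentrations spanned 0–1, 0–2, 0–6 or 0–50 μM, with substrate at 50 μM. IC50 was fitted from triplicates.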

In the next assay the test system is West Nile virus. Description: Inhibition of West Nile virus NS2B-NS3 protease using 2-Abz-Gly-Leu-Lys-Arg-Gly-Gly-[…]-Tyr-NH2 as substrate at 50 uM preincubated with protein for 15 mins followed by substrate addition measured for 15 mins by FRET assay. The method in brief:
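Linked WNV NS2B-NS3 protease (150 nM) was preincubated 15 min with inhibitor (50 μM final) in 50 mM Tris-HCl pH 9, 10% ethylene glycol, 0.0016% Brij 58. […] Percent inhibition was taken from the slope relative to the no-inhibitor control, in triplicate.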

A short description of assay [3]: Inhibition of West Nile virus NS2B-NS3 protease using 2-Abz-Gly-Leu-Lys-Arg-Gly-Gly-[…]-Tyr-NH2 as substrate preincubated with protein for 15 mins followed by substrate addition measured for 15 mins by FRET assay. An outline of the steps: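 WNV NS2B-NS3 linked construct at 75 nM (40 nM in one case) in pH 9 Tris buffer, preincubated 15 min with eight inhibitor concentrations (ranges 0–1 up to 0–50 μM). Substrate was 50 μM, with FRET readout over 15 min. IC50 was fitted from triplicates.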

`CC(=O)c1ccc(C(=O)N[C@@H](CCCNC(=N)N)C(=O)N[C@@H](CCCCN)C(=O)N[C@@H](C(N)=O)c2ccc(OCc3ccccc3)cc2)cc1`: the inhibition (in general, the drop in the measured response relative to a control, in per cent) in assay [1] is less than 30%; in the assay with West Nile virus, 84.6%. The IC50 (usually the concentration that gives 50% inhibition) in assay [2] was 1040 nM.
As for `N=C(N)NCCC[C@H](NC(=O)c1ccc(Cl)s1)C(=O)N[C@@H](CCCCN)C(=O)N[C@@H](C(N)=O)c1ccc(OCc2ccccc2)cc1`, the 50% inhibitory concentration (IC50) was determined as 457 nM in assay [3] and 177 nM in assay [2]. Further, the inhibition in assay [1] was less than 30%; in the assay on West Nile virus it was 98.4%.
For the compound `N=C(N)NCCC[C@H](NC(=O)/C=C/c1ccccc1)C(=O)N[C@@H](CCCCN)C(=O)N[C@@H](C(N)=O)c1ccc(OCc2ccccc2)cc1`, the IC50 in assay [3] stood at 561 nM; in assay [2], 323 nM. Moreover, the inhibition was less than 30% in assay [1] and 99.7% with West Nile virus.
For `N=C(N)NCCC[C@H](NC(=O)c1ccc(-c2ccccc2)s1)C(=O)N[C@@H](CCCCN)C(=O)N[C@@H](C(N)=O)c1ccc(OCc2ccccc2)cc1`, in that order: 360 nM, 347 nM, less than 30% and 100%.
In the same order, the values of `N=C(N)NCCC[C@H](NC(=O)c1ccccc1)C(=O)N[C@@H](CCCCN)C(=O)N[C@@H](C(N)=O)c1ccc(OCC(=O)c2ccccc2)cc1` are 508 nM, 486 nM, less than 30% and 98.8%.
As for `N=C(N)NCCC[C@H](NC(=O)c1ccccc1)C(=O)N[C@@H](CCCCN)C(=O)N[C@@H](C(N)=O)c1ccc(OCc2ccc(Cl)cc2)cc1`, the IC50 was 486 nM in assay [3] and 143 nM in assay [2]. Further, the inhibition was less than 30% in assay [1] and 102% with West Nile virus.
Take `N=C(N)NCCC[C@H](NC(=O)c1ccccc1)C(=O)N[C@@H](CCCCN)C(=O)N[C@@H](C(N)=O)c1ccc(OCc2ccccc2Br)cc1`: the inhibition in assay [1] was less than 30%; with West Nile virus, 96.7%. The same compound returned an IC50 in assay [2] of 366 nM.
`N=C(N)NCCC[C@H](NC(=O)c1ccccc1C(F)(F)F)C(=O)N[C@@H](CCCCN)C(=O)N[C@@H](C(N)=O)c1ccc(OCc2ccccc2)cc1`: the IC50 in assay [3] amounted to 434 nM; in assay [2] it was 301 nM. In addition, the inhibition was less than 30% in assay [1] and 98.7% in the assay on West Nile virus.
As to `Cc1ccc(C(=O)N[C@@H](CCCNC(=N)N)C(=O)N[C@@H](CCCCN)C(=O)N[C@@H](C(N)=O)c2ccc(OCc3ccccc3)cc2)s1`, the figures for the inhibition (in assay [1]; in the assay on West Nile virus) were less than 30% and 92.6%, respectively. Besides, half-maximal inhibition in assay [2] (IC50) was put at 364 nM.
As to `N=C(N)NCCC[C@H](NC(=O)c1cccs1)C(=O)N[C@@H](CCCCN)C(=O)N[C@@H](C(N)=O)c1ccc(OCc2ccccc2)cc1`, the results for the IC50 in assay [3] and in assay [2] were 296 nM and 109 nM, respectively. Also, the inhibition in assay [1] was less than 30%; in the assay with West Nile virus, 98%.
As for `N=C(N)NCCC[C@H](NC(=O)c1ccccc1)C(=O)N[C@@H](CCCCN)C(=O)N[C@@H](C(N)=O)c1ccc(OCc2cccc(Cl)c2)cc1`, the figures for the concentration for half-maximal inhibition (IC50) in assay [3] and in assay [2] were 321 nM and 186 nM, respectively. In addition, the inhibition is less than 30% in assay [1] and 102% in the assay with West Nile virus.
Regarding `N=C(N)NCCC[C@H](NC(=O)c1cccnc1)C(=O)N[C@@H](CCCCN)C(=O)N[C@@H](C(N)=O)c1ccc(OCc2ccccc2)cc1`, the inhibition in assay [1] was less than 30%; in the assay with West Nile virus it was 96.4%. In assay [2], inhibition was half-maximal at 262 nM (IC50).
Consider `N=C(N)NCCC[C@H](NC(=O)c1ccccc1)C(=O)N[C@@H](CCCCN)C(=O)N[C@@H](C(N)=O)c1ccc(OCc2c(Cl)cccc2Cl)cc1`, for which the results for the IC50 in assay [3] and in assay [2] were 493 nM and 151 nM, respectively. The inhibition was less than 30% in assay [1] and 101% in the assay on West Nile virus.
Regarding `N=C(N)NCCC[C@H](NC(=O)c1ccccc1)C(=O)N[C@@H](CCCCN)C(=O)N[C@@H](C(N)=O)c1ccc(OCc2ccccc2Cl)cc1`, the results for the IC50 in assay [3] and in assay [2] were 406 nM and 321 nM, respectively. Besides, the inhibition in assay [1] is less than 30%; with West Nile virus, 98.1%.
In the case of `N=C(N)NCCC[C@H](NC(=O)c1cncs1)C(=O)N[C@@H](CCCCN)C(=O)N[C@@H](C(N)=O)c1ccc(OCc2ccccc2)cc1`, the inhibition in assay [1] is less than 30%; in the assay with West Nile virus it was 97.4%. The compound also showed an IC50 in assay [2] of 304 nM.
As to `N=C(N)NCCC[C@H](NC(=O)C1CCCCC1)C(=O)N[C@@H](CCCCN)C(=O)N[C@@H](C(N)=O)c1ccc(OCc2ccccc2)cc1`, the inhibition in assay [1] was less than 30%; in the assay with West Nile virus, 95.7%. The midpoint of inhibition in assay [2], the IC50, lay at 781 nM.
For `Cc1cccc(COc2ccc([C@@H](NC(=O)[C@H](CCCCN)NC(=O)[C@H](CCCNC(=N)N)NC(=O)c3ccccc3)C(N)=O)cc2)c1`, in that order: less than 30%, 85.2% and 309 nM.
In the same order, the values of `N=C(N)NCCC[C@H](NC(=O)c1sccc1-n1cccc1)C(=O)N[C@@H](CCCCN)C(=O)N[C@@H](C(N)=O)c1ccc(OCc2ccccc2)cc1` are less than 30%, 94.3% and 322 nM.
In the same order, the values of `N=C(N)NCCC[C@H](NC(=O)c1ccccc1)C(=O)N[C@@H](CCCCN)C(=O)N[C@@H](C(N)=O)c1ccc(OCc2ccccc2C(F)(F)F)cc1` are less than 30%, 97% and 181 nM.
Turning to `N=C(N)NCCC[C@H](NC(=O)c1scc2c1OCCO2)C(=O)N[C@@H](CCCCN)C(=O)N[C@@H](C(N)=O)c1ccc(OCc2ccccc2)cc1`, the inhibition is less than 30% in assay [1] and 96.2% with West Nile virus. The same compound gave a 50% inhibitory concentration (IC50) in assay [2] of 194 nM.
In the same order, the values of `CC(C)(C)c1ccc(COc2ccc([C@@H](NC(=O)[C@H](CCCCN)NC(=O)[C@H](CCCNC(=N)N)NC(=O)c3ccccc3)C(N)=O)cc2)cc1` are less than 30%, 85.6% and 173 nM.
Take `N=C(N)NCCC[C@H](NC(=O)c1cc2ccsc2s1)C(=O)N[C@@H](CCCCN)C(=O)N[C@@H](C(N)=O)c1ccc(OCc2ccccc2)cc1`: the inhibition is less than 30% in assay [1] and 96.6% in the assay on West Nile virus. Besides, in assay [2], the concentration for half-maximal inhibition (IC50) turned out to be 505 nM.
For `N=C(N)NCCC[C@H](NC(=O)CCc1ccccc1)C(=O)N[C@@H](CCCCN)C(=O)N[C@@H](C(N)=O)c1ccc(OCc2ccccc2)cc1`, in that order: less than 30%, 87.4% and 906 nM.
Turning to `N=C(N)NCCC[C@H](NC(=O)C1CCCC1)C(=O)N[C@@H](CCCCN)C(=O)N[C@@H](C(N)=O)c1ccc(OCc2ccccc2)cc1`, the figures for the inhibition (in assay [1]; in the assay with West Nile virus) were less than 30% and 96.3%, respectively. Further, the IC50 in assay [2] was found to be 701 nM.
In the same order, the values of `N=C(N)NCCC[C@H](NC(=O)c1cc2sccc2s1)C(=O)N[C@@H](CCCCN)C(=O)N[C@@H](C(N)=O)c1ccc(OCc2ccccc2)cc1` are less than 30%, 92.5% and 401 nM.
For `N=C(N)NCCC[C@H](NC(=O)c1ccc(C=O)cc1)C(=O)N[C@@H](CCCCN)C(=O)N[C@@H](C(N)=O)c1ccc(OCc2ccccc2)cc1`, in that order: less than 30%, 83% and 232 nM.
For `N=C(N)NCCC[C@H](NC(=O)c1ccccc1)C(=O)N[C@@H](CCCCN)C(=O)N[C@@H](C(N)=O)c1ccc(OCc2ccc(OC(F)(F)F)cc2)cc1`, in that order: less than 30%, 97.1% and 182 nM.
Turning to `N=C(N)NCCC[C@H](NC(=O)c1sccc1Cl)C(=O)N[C@@H](CCCCN)C(=O)N[C@@H](C(N)=O)c1ccc(OCc2ccccc2)cc1`, the inhibition in assay [1] is less than 30%; in the assay on West Nile virus it was 95.2%. In addition, inhibition in assay [2] was half-maximal at 194 nM (IC50).
In the same order, the values of `N=C(N)NCCC[C@H](NC(=O)c1cccc(F)c1)C(=O)N[C@@H](CCCCN)C(=O)N[C@@H](C(N)=O)c1ccc(OCc2ccccc2)cc1` are less than 30%, 95.5% and 466 nM.
For `N=C(N)NCCC[C@H](NC(=O)c1cccc(C=O)c1)C(=O)N[C@@H](CCCCN)C(=O)N[C@@H](C(N)=O)c1ccc(OCc2ccccc2)cc1`, in that order: less than 30%, 97.4% and 164 nM.
For `N=C(N)NCCC[C@H](NC(=O)c1ccccc1)C(=O)N[C@@H](CCCCN)C(=O)N[C@@H](C(N)=O)c1ccc(OCc2ccc(N)cc2)cc1`, in that order: less than 30%, 85.1% and 1990 nM.
For `N=C(N)NCCC[C@H](NC(=O)c1ccccc1)C(=O)N[C@@H](CCCCN)C(=O)N[C@@H](C(N)=O)c1ccc(OCc2ccc3ccccc3c2)cc1`, the inhibition in assay [1] was less than 30%; in the assay with West Nile virus, 92.6%. In assay [2], this compound came in with a concentration for half-maximal inhibition (IC50) of 192 nM.
On to `N=C(N)NCCC[C@H](NC(=O)c1ccc(F)cc1)C(=O)N[C@@H](CCCCN)C(=O)N[C@@H](C(N)=O)c1ccc(OCc2ccccc2)cc1`, for which the inhibition in assay [1] is less than 30%; with West Nile virus, 92.9%. In assay [2], this compound yielded a 50% inhibitory concentration (IC50) of 639 nM.
